Measured values: ChEMBL document CHEMBL1144617, “Quinoxalinylurea derivatives as a novel class of JSP-1 inhibitors” (Bioorg Med Chem Lett, 2007)

target: T1, Dual specificity protein phosphatase 22 (Homo sapiens, UniProt Q9NRW4); assay: Inhibition of GST-tagged human recombinant JSP1
T1 sequence (Q9NRW4 whole entry): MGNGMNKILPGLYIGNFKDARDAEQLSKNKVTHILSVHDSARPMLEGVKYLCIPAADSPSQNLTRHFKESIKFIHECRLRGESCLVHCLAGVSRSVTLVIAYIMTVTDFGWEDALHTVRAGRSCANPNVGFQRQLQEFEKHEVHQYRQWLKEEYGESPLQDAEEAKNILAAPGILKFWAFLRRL
In short: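 Fluorescence kinetic phosphatase assay: 30 nM purified recombinant GST-fused human JSP-1 in 50 mM Bis-Tris pH 6.5, 1 mM EDTA, 1 mM DTT, with 10 µM OMFP as substrate. Hydrolysis followed continuously at excitation 485/emission 535 nm for 3 min; initial rate taken from the linear region of the kinetic curve.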

| SMILES | IC50 |
| --- | --- |
| O=C(NC1CCCCC1)C1CCCN(C(=O)Nc2ccc3nc(-c4ccc(F)cc4)c(-c4ccc(F)cc4)nc3c2)C1 (stereo not drawn) | > 40 µM |
| COc1nc2ccc(NC(=O)N3CCCC(C(=O)N4CCCCC4)C3)cc2nc1OC (stereo not drawn) | > 100 µM |
| COc1nc2ccc(NC(=O)N3CCCC(C(=O)NC4CCCCC4)C3)cc2nc1OC (stereo not drawn) | > 100 µM |
| CCCN(CCC)C(=O)C1CCCN(C(=O)Nc2ccc3nc(-c4ccco4)c(-c4ccco4)nc3c2)C1 (stereo not drawn) | 2.5 µM |
| CC(C)NC(=O)C1CCCN(C(=O)Nc2ccc3nc(-c4ccco4)c(-c4ccco4)nc3c2)C1 (stereo not drawn) | > 40 µM |
| O=C(NC1CCCC1)C1CCCN(C(=O)Nc2ccc3nc(-c4ccco4)c(-c4ccco4)nc3c2)C1 (stereo not drawn) | 3.02 µM |
| O=C(NC1CCCCC1)C1CCCN(C(=O)Nc2ccc3nc(-c4ccco4)c(-c4ccco4)nc3c2)C1 (stereo not drawn) | 2.25 µM |
| O=C(Nc1ccc2nc(-c3ccccc3)c(-c3ccccc3)nc2c1)N1CCCC(C(=O)N2CCCCC2)C1 (stereo not drawn) | > 40 µM |
| CCN(CC)C(=O)C1CCCN(C(=O)Nc2ccc3nc(-c4ccc(Br)cc4)c(-c4ccc(Br)cc4)nc3c2)C1 (stereo not drawn) | > 40 µM |
| CC(C)(C)NC(=O)C1CCCN(C(=O)Nc2ccc3nc(-c4ccco4)c(-c4ccco4)nc3c2)C1 (stereo not drawn) | 8.05 µM |
| O=C(Nc1ccc2nc(-c3ccco3)c(-c3ccco3)nc2c1)N1CCCC(C(=O)N2CCCCC2)C1 (stereo not drawn) | 8.39 µM |

Further lines, results first:

| IC50 | SMILES |
| --- | --- |
| > 40 µM | Cc1ccc(-c2nc3ccc(NC(=O)N4CCCC(C(=O)NC5CCCC5)C4)cc3nc2-c2ccc(C)cc2)cc1 (stereo not drawn) |
| > 40 µM | CCN(CC)C(=O)C1CCCN(C(=O)Nc2ccc3nc(-c4ccccc4)c(-c4ccccc4)nc3c2)C1 (stereo not drawn) |
| > 40 µM | CCN(CC)C(=O)C1CCCN(C(=O)Nc2ccc3nc(-c4ccc(C)cc4)c(-c4ccc(C)cc4)nc3c2)C1 (stereo not drawn) |
| > 40 µM | O=C(Nc1ccc2nc(-c3ccc(Br)cc3)c(-c3ccc(Br)cc3)nc2c1)N1CCCC(C(=O)N2CCCC2)C1 (stereo not drawn) |
| 5.55 µM | CCCCN(C)C(=O)C1CCCN(C(=O)Nc2ccc3nc(-c4ccco4)c(-c4ccco4)nc3c2)C1 (stereo not drawn) |
| 2.35 µM | CCCCN(CC)C(=O)C1CCCN(C(=O)Nc2ccc3nc(-c4ccco4)c(-c4ccco4)nc3c2)C1 (stereo not drawn) |
| 8.36 µM | CC(C)CNC(=O)C1CCCN(C(=O)Nc2ccc3nc(-c4ccco4)c(-c4ccco4)nc3c2)C1 (stereo not drawn) |
| 12 µM | CCN(CC)C(=O)C1CCCN(C(=O)Nc2ccc3nc(-c4ccco4)c(-c4ccco4)nc3c2)C1 (stereo not drawn) |
| > 40 µM | CN(C)C(=O)C1CCCN(C(=O)Nc2ccc3nc(-c4ccco4)c(-c4ccco4)nc3c2)C1 (stereo not drawn) |
| > 40 µM | CCNC(=O)C1CCCN(C(=O)Nc2ccc3nc(-c4ccco4)c(-c4ccco4)nc3c2)C1 (stereo not drawn) |
| 2.79 µM | CCCCNC(=O)C1CCCN(C(=O)Nc2ccc3nc(-c4ccco4)c(-c4ccco4)nc3c2)C1 (stereo not drawn) |
| > 40 µM | CCN(CC)C(=O)C1CCCN(C(=O)Nc2ccc3nc(-c4ccc(F)cc4)c(-c4ccc(F)cc4)nc3c2)C1 (stereo not drawn) |
